Experimental data published in ChEMBL document CHEMBL1131378, “Synthesis and endectocidal activity of novel 1-(arylsulfonyl)-1-[(trifluoromethyl)sulfonyl]methane derivatives” (J Med Chem, 1998).

What was measured:
Stomoxys calcitrans [1] = assay: Insecticidal property against Stomoxys calcitrans measured as lowest concentration in bovine serum vs adult stable fly giving > 90% mortality; format: functional
Outline: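 Serum titrated with compound from 100 ppm downward was soaked into dental wicks and placed in dishes with 10 chilled adult stable flies. Kept about 48 h at about 25 °C and 75–85% humidity. Percent mortality was scored at 24 and 48 h against a wick with control serum only.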

Haemonchus contortus [2] = assay: The compound was tested for % reduction of Haemonchus contortus worms in gerbils dosed at 25 mg/kg.; format: functional
Outline: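 Mongolian gerbils infected with H. contortus received one oral gavage at 25 mg/kg BW in DMSO/H2O. Untreated infected gerbils served as negative controls and levamisole-dosed gerbils as positive controls, three per group. Stomachs and contents were vortexed in saline, incubated at 35 °C for at least 1 h and stained with iodine. Worms were counted per gerbil and % reduction taken against the mean of infected untreated controls.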

Rattus norvegicus = species on record: Rattus norvegicus; assay: Uncoupler concentration that reduced the respiratory control index by 50% of coupled rat liver mitochondria; format: functional
[3] = Partition coefficient (logP) (HPLC); format: physicochemical; settings: octanol/water
Outline: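 Partition coefficient measured chromatographically.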

[4] = (§1) Number of days posttreated in which >90% mortality of ASF was seen following exposure of insects to serum from sheep treated with 10 mg/kg of BW of compound by single ir injection; format: functional
Outline: (§2)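 Parasitized sheep (two per compound) received a single intraruminal injection at 10 mg/kg BW in PEG 200. Blood was drawn daily for 14 days and left about 24 h to separate. Serum-soaked dental wicks were exposed to adult stable flies for 48 h, with mortality compared to a serum-only control. Days posttreatment giving >90% mortality were counted.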

Haemonchus contortus [5] = assay: Compound was tested for % reduction of Haemonchus contortus worms in sheep dosed at 10 mg/kg by single ir injection; format: functional
Outline: (§3)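 Lambs with baseline fecal egg counts on days 26–28 postinoculation randomised to groups and held in individual metabolism crates. A single 10 mg/kg BW intraruminal dose was given in PEG 200. Fecal EPG was measured daily. Total H. contortus worm counts were used to calculate % reduction as (TWC control − TWC treated)/TWC control × 100, against untreated controls.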

[6] = The pKa value in aqueous solution.; format: physicochemical
Outline: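 pKa measured in aqueous solution.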

Haemonchus contortus [7] = assay: The compound was tested for % Reduction of Haemonchus contortus worms in sheep dosed at 10 mg/kg by single ir injection; format: functional; outline: as §3
Stomoxys calcitrans [8] = assay: as §1; format: functional; outline: as §2

O=S(=O)(CS(=O)(=O)C(F)(F)F)c1ccc(SC(F)(F)C(F)F)cc1
ASF (Stomoxys calcitrans [1]): >100 p.p.m.

O=[N+]([O-])c1ccc(S(=O)(=O)CS(=O)(=O)C(F)(F)F)cc1
ASF (Stomoxys calcitrans [1]): >100 p.p.m.

CC(S(=O)(=O)c1ccc(OC(F)(F)F)cc1)S(=O)(=O)C(F)(F)F (stereo not drawn)
Reduction (Haemonchus contortus [2]): 100%
IC50 (Rattus norvegicus): 710 µM
logP [3]: 3
ASF (Stomoxys calcitrans [1]): 25 p.p.m.
Days [4]: 6
Reduction (Haemonchus contortus [5]): 100%
pKa [6]: 6.2

O=S(=O)(CS(=O)(=O)C(F)(F)F)c1ccc(C(F)(F)F)cc1
Reduction (Haemonchus contortus [2]): 100%
IC50 (Rattus norvegicus): 5400 µM
logP [3]: 1
ASF (Stomoxys calcitrans [1]): 50 p.p.m.
Days [4]: 0
Reduction (Haemonchus contortus [5]): 100%
pKa [6]: 4

CC(S(=O)(=O)c1ccc(Cl)cc1)S(=O)(=O)C(F)(F)F (stereo not drawn)
ASF (Stomoxys calcitrans [1]): 50 p.p.m.

O=S(=O)(CS(=O)(=O)C(F)(F)F)c1ccc(Cl)cc1
Reduction (Haemonchus contortus [2]): 100%
IC50 (Rattus norvegicus): 4000 µM
Reduction (Haemonchus contortus [7]): 100%
logP [3]: 1.9
ASF (Stomoxys calcitrans [1]): 50 p.p.m.
Days (Stomoxys calcitrans [8]): 3
pKa [6]: 4.4

O=S(=O)(c1ccc(OC(F)(F)F)cc1)C(CSc1ccc(OC(F)(F)F)cc1)S(=O)(=O)C(F)(F)F (stereo not drawn)
ASF (Stomoxys calcitrans [1]): 50 p.p.m.

O=S(=O)(c1ccc(OC(F)(F)F)cc1)C(Cl)(Cl)S(=O)(=O)C(F)(F)F
ASF (Stomoxys calcitrans [1]): >100 p.p.m.

O=S(=O)(CS(=O)(=O)C(F)(F)F)c1ccc(OC(F)(F)C(F)F)cc1
ASF (Stomoxys calcitrans [1]): 25 p.p.m.

O=S(=O)(CS(=O)(=O)C(F)(F)C(F)(F)C(F)(F)C(F)(F)F)c1ccc(OC(F)(F)F)cc1
ASF (Stomoxys calcitrans [1]): 25 p.p.m.

O=S(=O)(c1ccc(Cl)cc1)C(Cc1ccccc1)S(=O)(=O)C(F)(F)F (stereo not drawn)
ASF (Stomoxys calcitrans [1]): >100 p.p.m.

CC(C)(C)c1ccc(S(=O)(=O)CS(=O)(=O)C(F)(F)F)cc1
IC50 (Rattus norvegicus): 2800 µM
logP [3]: 2.4
ASF (Stomoxys calcitrans [1]): >100 p.p.m.
pKa [6]: 5.1

CC(C)(C)Sc1ccc(S(=O)(=O)CS(=O)(=O)C(F)(F)F)cc1
ASF (Stomoxys calcitrans [1]): >100 p.p.m.

CCC(S(=O)(=O)c1ccc(Cl)cc1)S(=O)(=O)C(F)(F)F (stereo not drawn)
ASF (Stomoxys calcitrans [1]): 50 p.p.m.

Cc1cc(C(C#N)c2ccc(Cl)cc2)c(Cl)cc1NC(=O)c1cc(I)cc(I)c1O (stereo not drawn) [CLOSANTEL]
IC50 (Rattus norvegicus): 927 µM

O=S(=O)(c1ccc(OC(F)(F)F)cc1)C(CSc1ccc(Cl)cc1)S(=O)(=O)C(F)(F)F (stereo not drawn)
ASF (Stomoxys calcitrans [1]): 50 p.p.m.

O=S(=O)(c1ccc(Cl)c(Cl)c1)C(Cc1ccc(C(F)(F)F)cc1)S(=O)(=O)C(F)(F)F (stereo not drawn)
ASF (Stomoxys calcitrans [1]): 100 p.p.m.

CSC(S(=O)(=O)c1ccc(Cl)cc1)S(=O)(=O)C(F)(F)F (stereo not drawn)
ASF (Stomoxys calcitrans [1]): >100 p.p.m.

O=S(=O)(CS(=O)(=O)C(F)(F)F)c1ccccc1
ASF (Stomoxys calcitrans [1]): 50 p.p.m.

O=S(=O)(CS(=O)(=O)C(F)(F)F)c1ccc(Cl)cc1Cl
ASF (Stomoxys calcitrans [1]): >100 p.p.m.

N#Cc1ccc(S(=O)(=O)CS(=O)(=O)C(F)(F)F)cc1
ASF (Stomoxys calcitrans [1]): >100 p.p.m.

O=S(=O)(CS(=O)(=O)C(F)(F)F)c1ccc(SC(F)(F)C(F)F)c(Cl)c1
ASF (Stomoxys calcitrans [1]): >100 p.p.m.

O=S(=O)(CS(=O)(=O)C(F)(F)F)c1cc(C(F)(F)F)cc(C(F)(F)F)c1
ASF (Stomoxys calcitrans [1]): 50 p.p.m.

O=S(=O)(CS(=O)(=O)C(F)(F)F)c1ccc(Br)cc1
ASF (Stomoxys calcitrans [1]): 25 p.p.m.

O=S(=O)(CS(=O)(=O)C(F)(F)F)c1ccccc1Cl
ASF (Stomoxys calcitrans [1]): >100 p.p.m.

O=S(=O)(CS(=O)(=O)C(F)(F)F)c1ccc(OS(=O)(=O)C(F)(F)F)cc1
ASF (Stomoxys calcitrans [1]): 100 p.p.m.

O=S(=O)(CS(=O)(=O)C(F)(F)F)c1c(Cl)cccc1Cl
ASF (Stomoxys calcitrans [1]): >100 p.p.m.

O=S(=O)(CS(=O)(=O)C(F)(F)F)c1ccc(NS(=O)(=O)C(F)(F)F)cc1
ASF (Stomoxys calcitrans [1]): 100 p.p.m.

O=S(=O)(c1ccc(OC(F)(F)F)cc1)C(CSc1cccc(F)c1)S(=O)(=O)C(F)(F)F (stereo not drawn)
ASF (Stomoxys calcitrans [1]): 50 p.p.m.

O=S(=O)(CS(=O)(=O)C(F)(F)F)c1ccc(Cl)c(Cl)c1
Reduction (Haemonchus contortus [2]): 100%
IC50 (Rattus norvegicus): 3990 µM
Reduction (Haemonchus contortus [7]): 100%
logP [3]: 1.7
ASF (Stomoxys calcitrans [1]): >100 p.p.m.
Days (Stomoxys calcitrans [8]): 1
pKa [6]: 4

COc1ccc(S(=O)(=O)CS(=O)(=O)C(F)(F)F)cc1
ASF (Stomoxys calcitrans [1]): >100 p.p.m.

O=S(=O)(CS(=O)(=O)C(F)(F)F)c1ccc(O)cc1
ASF (Stomoxys calcitrans [1]): >100 p.p.m.

O=S(=O)(CS(=O)(=O)C(F)(F)F)c1ccc(F)c(Cl)c1
ASF (Stomoxys calcitrans [1]): 100 p.p.m.

O=S(=O)(CS(=O)(=O)C(F)(F)F)c1ccc(OC(F)(F)F)cc1
Reduction (Haemonchus contortus [2]): 100%
IC50 (Rattus norvegicus): 2950 µM
logP [3]: 2.2
ASF (Stomoxys calcitrans [1]): 25 p.p.m.
Days [4]: 10
Reduction (Haemonchus contortus [5]): 100%
pKa [6]: 4.1

O=S(=O)(CS(=O)(=O)C(F)(F)F)c1cccc(C(F)(F)F)c1
ASF (Stomoxys calcitrans [1]): >100 p.p.m.

Cc1ccc(S(=O)(=O)CS(=O)(=O)C(F)(F)F)cc1
ASF (Stomoxys calcitrans [1]): >100 p.p.m.

FC(F)(F)Oc1ccc(SCSC(F)(F)F)cc1
ASF (Stomoxys calcitrans [1]): >100 p.p.m.

CS(=O)(=O)Oc1ccc(S(=O)(=O)CS(=O)(=O)C(F)(F)F)cc1
ASF (Stomoxys calcitrans [1]): >100 p.p.m.

O=S(=O)(c1ccc(OC(F)(F)F)cc1)C(CSc1ccc(F)cc1)S(=O)(=O)C(F)(F)F (stereo not drawn)
Reduction (Haemonchus contortus [2]): 100%
ASF (Stomoxys calcitrans [1]): 50 p.p.m.
Days [4]: 6
Reduction (Haemonchus contortus [5]): 100%

O=[N+]([O-])c1ccc(O)c([N+](=O)[O-])c1 [2,4-DINITROPHENOL]
IC50 (Rattus norvegicus): 1000 µM
logP [3]: 1.5
pKa [6]: 4.6

O=S(=O)(CS(=O)(=O)C(F)(F)F)c1ccc(F)cc1
IC50 (Rattus norvegicus): 3150 µM
logP [3]: 1.3
ASF (Stomoxys calcitrans [1]): 100 p.p.m.
pKa [6]: 4.6

CC(S(=O)(=O)c1ccc(Cl)c(Cl)c1)S(=O)(=O)C(F)(F)F (stereo not drawn)
ASF (Stomoxys calcitrans [1]): 25 p.p.m.
